The text below walks through data of ChEMBL document CHEMBL3102857, “Synthesis and biological evaluation of 6H-pyrido[2',1':2,3]imidazo[4,5-c]isoquinolin-5(6H)-ones as antimitotic agents and inhibitors of tubulin polymerization” (Bioorg Med Chem, 2014).

The source made the active and inactive calls. No cut-off for these calls is given here.

In assay [1] the test system is HeLa. Nature of the assay: Cell cycle arrest in human HeLa cells assessed as decrease in accumulation at S phase at 0.5 uM after 12 hrs by propidium iodide staining-based flow cytometric analysis. In kind it is functional. An outline of the steps: (§1)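 Cells given 0.5 µM compound for 12 h, harvested, PBS-washed, fixed in cold 70% ethanol at 4 °C. Stained with propidium iodide ([…] as printed). DNA content analysed by flow cytometry for G0/G1, S and G2/M fractions.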
On the technique in general: In flow cytometry, cells or beads pass a laser one at a time.

Assay [2] has as its system HeLa. Nature of the assay: Antiproliferative activity against human HeLa cells after 72 hrs by SRB assay. Format: functional, cell-based. The essentials: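 HeLa cells exposed to compound for 72 h, fixed with cold 10% TCA, stained with SRB in 1% acetic acid. Bound dye dissolved in 10 mM Tris-HCl and read at 515 nm. Inhibition % = [1 − (A515 treated/A515 control)] × 100. IC50 by Logit method, mean ± SD of at least three independent tests.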

For assay [3], the system named is HeLa. Nature of the assay: Cell cycle arrest in human HeLa cells assessed as accumulation at G2/M phase at 0.5 uM after 12 hrs by propidium iodide staining-based flow cytometric analysis (reference value: 3%). In kind it is functional. An outline of the steps:
as §1

For assay [4], the system named is HeLa. Nature of the assay: Cell cycle arrest in human HeLa cells assessed as decrease in accumulation at G0/G1 phase at 0.5 uM after 12 hrs by propidium iodide staining-based flow cytometric analysis. In kind it is functional. An outline of the steps:
as §1

Assay [5] has as its target T1, Tubulin (Homo sapiens) (UniProt P68371+Q9H4B7+P0DPH7+P68366+Q13509+Q71U36+P04350+Q3ZCM7+P07437+P68363+Q9BQE3+Q6PEY2+Q13885+Q9BVA1+Q9BUF5). Nature of the assay: Displacement of [3H]-colchicine from tubulin (unknown origin) at 20 uM preincubated for 1 hr followed by radioligand addition measured after 30 mins by competitive binding assay. In kind it is protein-complex assay. (In general: Displacement assays read how much labelled ligand stays bound in the presence of the test substance.)

In assay [6] the target is T1, Tubulin (Homo sapiens). Nature of the assay: Inhibition of tubulin polymerization (unknown origin) at 20 uM by spectrophotometric analysis. Format: protein-complex assay. An outline of the steps: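 Purified tubulin combined with 20 µM compound on ice, then moved to 37 °C. Buffer: 80 mM PIPES pH 6.9, 0.5 mM EGTA, 2 mM MgCl2, 1 mM GTP. Polymerization followed by absorbance at 340 nm.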

For assay [7], the system named is HeLa. Nature of the assay: Antimitotic activity against human HeLa cells assessed as multipolar mitotic spindle with disordered chromosome organization at 0.5 uM after 12 hrs by DAPI staining-based immunofluorescence microscopic analysis. Format: functional, cell-based. The essentials: (§2)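 HeLa cells on glass coverslips, 0.5 µM compound for 12 h; fixed in 4% paraformaldehyde, permeabilized with 0.2% Triton X-100, blocked with 3% BSA. Stained with anti-α-tubulin (1:200) and Alexa Fluor 488 goat anti-mouse IgG (1:100), 1 h each, then DAPI. Imaged by fluorescence and confocal microscopy. Abnormal spindles scored as percentage of total mitotic cells.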

Assay [8] deals with HeLa. Nature of the assay: Antimitotic activity against human HeLa cells assessed as disruption of mitotic spindle assembly at 0.5 uM after 12 hrs by DAPI staining-based immunofluorescence microscopic analysis. In kind it is functional, cell-based. The essentials:
as §2

For `COc1ccc(Cn2c(=O)c3ccccc3c3nc4ccccn4c32)cc1`, the outcome in the assay on HeLa [1] and in the assay with HeLa [4] was Active. Moreover, the IC50 in the assay with HeLa [2] was determined as 1800 nM. Moreover, the Activity in the assay on HeLa [3] stood at 4%.

In turn, `O=c1c2ccccc2c2nc3ccccn3c2n1CCc1ccc(O)cc1` registered an IC50 in the assay on HeLa [2] greater than 10000 nM.

Turning to `COC(=O)CCn1c(=O)c2ccccc2c2nc3ccccn3c21`, the half-inhibitory concentration (IC50) in the assay on HeLa [2] was greater than 10000 nM.

`O=c1c2ccccc2c2nc3ccccn3c2n1Cc1ccc2c(c1)OCO2` returned a concentration for half-maximal inhibition (IC50) in the assay on HeLa [2] greater than 10000 nM.

Take `COc1ccc(CCn2c(=O)c3ccccc3c3nc4ccc(NCCN5CCOCC5)cn4c32)cc1`: it took 1200 nM to reach half-maximal inhibition with HeLa [2] (IC50). Moreover, the inhibition at Tubulin (Homo sapiens) [5] and on Tubulin (Homo sapiens) [6] was 15% throughout.

In turn, `CN(c1ccc(Cn2c(=O)c3ccccc3c3nc4ccccn4c32)cc1)S(C)(=O)=O` gave an IC50 with HeLa [2] greater than 10000 nM.

In the assay with HeLa [2], `COc1ccc(Cn2c(=O)c3ccccc3c3nc4ccc(Br)c(C)n4c32)cc1` returned an IC50 greater than 10000 nM.

The molecule `COc1ccc(CCn2c(=O)c3ccccc3c3nc4ccc(NCc5ccncc5)cn4c32)cc1` displayed an IC50 in the assay with HeLa [2] of 100 nM. For the same molecule, the inhibition was 53% at Tubulin (Homo sapiens) [5] and 63% against Tubulin (Homo sapiens) [6].

`COc1ccc(Cn2c(=O)c3ccccc3c3nc4c(C)cccn4c32)cc1` returned an IC50 in the assay with HeLa [2] greater than 10000 nM.

Molecule `COc1ccc(Cn2c(=O)c3ccccc3c3nc4cccc(C)n4c32)cc1` showed an IC50 in the assay with HeLa [2] greater than 10000 nM.

For `COc1ccc(CCCn2c(=O)c3ccccc3c3nc4ccccn4c32)cc1`, the 50% inhibitory concentration (IC50) in the assay with HeLa [2] was greater than 10000 nM.

For `COc1ccc(CCn2c(=O)c3ccccc3c3nc4ccccn4c32)cc1`, the outcome in the assay on HeLa [7], with HeLa [1], with HeLa [8] and with HeLa [4] was Active. The molecule further gave an IC50 in the assay on HeLa [2] of 70 nM. In the assay with HeLa [3], the Activity is given as 37%. In addition, the figures for the inhibition on Tubulin (Homo sapiens) [5] and against Tubulin (Homo sapiens) [6] were 74% and 76%, respectively.

Take `O=c1c2ccccc2c2nc3ccccn3c2n1Cc1ccco1`: the IC50 in the assay with HeLa [2] is greater than 10000 nM.

`O=c1c2ccccc2c2nc3ccccn3c2n1Cc1ccc(OC(F)(F)F)cc1` had an IC50 in the assay with HeLa [2] greater than 10000 nM.

For the molecule `COc1ccc(Cn2c(=O)c3ccccc3c3nc4ccccn4c32)cc1OC`, the IC50 in the assay with HeLa [2] is greater than 10000 nM.

As to `CC[C@]1(O)C[C@H]2CN(CCc3c([nH]c4ccccc34)[C@@](C(=O)OC)(c3cc4c(cc3OC)N(C=O)[C@H]3[C@@](O)(C(=O)OC)[C@H](OC(C)=O)[C@]5(CC)C=CCN6CC[C@]43[C@@H]65)C2)C1` [VINCRISTINE], 15 nM corresponded to half-maximal inhibition in the assay with HeLa [2] (IC50). Also, the inhibition at Tubulin (Homo sapiens) [6] was found to be 77%.

In the case of `CC(=O)OCCn1c(=O)c2ccccc2c2nc3ccccn3c21`, the IC50 in the assay with HeLa [2] was greater than 10000 nM.

On to `COc1ccc(CCn2c(=O)c3ccccc3c3nc4ccc(NCc5ccccn5)cn4c32)cc1`, for which half-maximal inhibition in the assay with HeLa [2] (IC50) required 240 nM. The inhibition on Tubulin (Homo sapiens) [5] turned out to be 22%; against Tubulin (Homo sapiens) [6] it was 27%.

In the case of `COc1ccc(CCn2c(=O)c3ccccc3c3nc4ccc(NCCO)cn4c32)cc1`, inhibition in the assay on HeLa [2] was half-maximal at 350 nM (IC50). In addition, the inhibition was found to be 34% on Tubulin (Homo sapiens) [5] and 26% against Tubulin (Homo sapiens) [6].

Turning to `COc1ccc(Cn2c(=O)c3ccccc3c3nc4ccccn4c32)c(OC)c1`, in the assay with HeLa [2], the midpoint of inhibition, the IC50, lay at 2240 nM.

The molecule `COc1ccc(CCn2c(=O)c3ccccc3c3nc4ccc(NCCCn5ccnc5)cn4c32)cc1` returned an IC50 with HeLa [2] of 770 nM. Besides, the inhibition at Tubulin (Homo sapiens) [5] came to 21%; at Tubulin (Homo sapiens) [6] it was 33%.

In the assay on HeLa [2], `COc1ccc(Cn2c(=O)c3ccccc3c3nc4ccc(C)cn4c32)cc1` yielded a 50% inhibitory concentration (IC50) of 6600 nM.

As to `COc1ccc(CCn2c(=O)c3ccccc3c3nc4ccc(-n5ccnc5)cn4c32)cc1`, the concentration for half-maximal inhibition (IC50) with HeLa [2] was 120 nM. Further, the inhibition on Tubulin (Homo sapiens) [5] was 36%; on Tubulin (Homo sapiens) [6], 40%.

`COC(=O)Cn1c(=O)c2ccccc2c2nc3ccccn3c21`: the concentration for half-maximal inhibition (IC50) with HeLa [2] was greater than 10000 nM.

Molecule `COc1ccc(Cn2c(=O)c3ccccc3c3nc4cc(C)c(Br)cn4c32)cc1` gave a half-inhibitory concentration (IC50) with HeLa [2] greater than 10000 nM.

Take `CCN(CC)CCNc1ccc2nc3c4ccccc4c(=O)n(CCc4ccc(OC)cc4)c3n2c1`: in the assay with HeLa [2], the half-maximal inhibitory concentration (IC50) is 2280 nM. Also, the inhibition at Tubulin (Homo sapiens) [5] turned out to be 20%; against Tubulin (Homo sapiens) [6], 18%.

`COc1ccc(CCn2c(=O)c3ccccc3c3nc4ccc(NCc5cccnc5)cn4c32)cc1`: the outcome with HeLa [7], in the assay with HeLa [1], in the assay with HeLa [8] and in the assay with HeLa [4] was Active. For the same molecule, in the assay with HeLa [2], the midpoint of inhibition, the IC50, lay at 60 nM. Further, the Activity in the assay on HeLa [3] is 41%. In addition, the inhibition on Tubulin (Homo sapiens) [5] came out at 78%; against Tubulin (Homo sapiens) [6], 74%.

For orientation: IC50 means the concentration that gives 50% inhibition. High values mean weaker potency, low ones greater potency. For orientation: inhibition means the relative decrease from the control value, in per cent. A higher inhibition goes with a strong effect.
